The results in this text go back to ChEMBL document CHEMBL1126907, “Possible contribution of a glutathione conjugate to the long-duration action of beta-funaltrexamine” (J Med Chem, 1993).

Assay [1] deals with Mus musculus. The experiment in a line: Equivalent antagonist potencies of compound was measured after 24 hr of sc administration in mice; antagonist dose. The class given is functional.
The nature of assay [2]: Ratio of Equivalent antagonist potencies after 24 hr of icv administration/Equivalent antagonist potencies after 24 hr of sc administration in mice was determined. The class given is functional.
Assay [3] is described as follows: Inhibitory concentration of ethylketazocine determined after treating with conjugate for 60 min of guinea pig ileum then divided by control IC50 in same preparation. The class given is functional. The method, boiled down: (§1)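 Electrically stimulated guinea pig ileum was incubated with conjugate (1 × 10^-6 M) for 60 min, then washed ≥40 times with buffer. The agonist IC50 (ethylketazocine or morphine) was then divided by the control IC50 in the same preparation. Assays were run in triplicate, with se reported.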

A short description of assay [4]: Ratio of effective dose of morphine at 24 hr after antagonism treatment by icv administration in mice (4.8 nmol) divided by its control ED50. The class given is functional. The method, boiled down: (§2)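 Mice got antagonist icv at 4.8 nmol/mouse. At set times afterwards, morphine was given sc, and radiant heat tail-flick antinociception was measured 30 min later. The morphine ED50 was divided by the control ED50. Results are given with 95% confidence limits from three or four animals.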

Assay [5] is described as follows: Ratio of effective dose of morphine at 24 hr after antagonism treatment by sc administration in mice divided by its control). The class given is functional. The method, boiled down:
(§3)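 Mice got antagonist sc at 5 mg/kg. At 30 min or 24 h, sc morphine was given 30 min before radiant heat tail-flick testing. The morphine ED50 was divided by the control ED50, with 95% confidence limits from three or four animals.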

Assay [6] can be described thus: Inhibitory concentration of morphine determined after treating with conjugate for 60 min of guinea pig ileum then divided by control IC50 in same preparation. The class given is functional. The method, boiled down:
as §1

Assay [7] can be described thus: Ratio of effective dose of morphine at 2 hr after antagonist treatment by icv administration in mice (4.8 nmol) divided by its control. The class given is functional. The method, boiled down: as §2
A short description of assay [8]: Ratio of effective dose of morphine at 30 min after antagonism treatment by sc administration in mice divided by its control. The class given is functional. An outline of the steps: as §3
For assay [9], the target named is Mu-type opioid receptor (Cavia porcellus, UniProt P97266). Kind of assay: Inhibitory concentration against mu-opioid receptor in guinea pig ileum. The class given is tissue-based. An outline of the steps:
(§4)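 Electrically stimulated guinea pig ileum longitudinal muscle or mouse vas deferens. Agonist IC50 for inhibition of the stimulated response was determined as described previously.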

The subject of assay [10] is Mus musculus. Kind of assay: Equivalent antagonist potencies of compound was measured after 24 hr of icv administration in mice; antagonist dose. The class given is functional.
In assay [11] the target is Mu-type opioid receptor (Mus musculus, UniProt P42866). Kind of assay: Inhibitory concentration against mu-opioid receptor in mouse vas deferens. The method, boiled down:
as §4

The nature of assay [12]: Ratio of effective dose of morphine at 48 hr after antagonism treatment by icv administration in mouse (4.8 nmol) divided by its control ED50. The class given is functional. The method, boiled down: as §2
The test system of assay [13] is Mus musculus. Kind of assay: Equivalent antagonist potencies of compound was measured after 24 hr of sc administration; antagonist dose. The class given is functional.
A short description of assay [14]: Ratio of Equivalent antagonist potencies after 24 hr of icv administration/Equivalent antagonist potencies after 24 hr of sc administration was determined. The class given is functional.
A short description of assay [15]: (§5) Ratio of effective dose of morphine at 24 hr after antagonism treatment by icv administration in mouse (4.8 nmol) divided by its control ED50. The class given is functional. An outline of the steps: as §2
The nature of assay [16]: Ratio of effective dose of morphine at 72 hr after antagonism treatment by icv administration in mouse (4.8 nmol) divided by its control ED50. The class given is functional. The method, boiled down: as §2
Assay [17] concerns Mus musculus. Kind of assay: Equivalent antagonist potencies of compound was measured after 24 hr of icv administration; antagonist dose. The class given is functional.
Assay [18] can be described thus: (§6) Ratio of effective dose of morphine at 30 min after antagonism treatment by sc administration in mouse divided by its control. The class given is functional. An outline of the steps:
as §3

Assay [19] is described as follows: (§7) Ratio of effective dose of morphine at 2 hr after antagonist treatment by icv administration in mouse (4.8 nmol) divided by its control. The class given is functional. The method, boiled down:
as §2

Assay [20] can be described thus: (§8) Ratio of effective dose of morphine at 24 hr after antagonism treatment by sc administration in mouse divided by its control. The class given is functional. An outline of the steps:
as §3

Assay [21] can be described thus: Ratio of effective dose of morphine at 24 hr after antagonism treatment by icv administration (4.8 nmol) divided by its control ED50. The class given is functional. The method, boiled down: (§9)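 Mice, radiant heat tail-flick. Antagonist given icv at 4.8 nmol/mouse. At the stated interval afterwards, morphine was given sc and the test read 30 min later. Morphine ED50 after treatment was divided by control ED50. 95% confidence limits come from three or four animals.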

A short description of assay [22]: Ratio of effective dose of morphine at 24 hr after antagonism treatment by sc administration divided by its control. The class given is functional. The method, boiled down:
(§10)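 Mice, radiant heat tail-flick. Antagonist given sc at 5 mg/kg. At the stated interval, sc morphine was given 30 min before testing. Post-treatment morphine ED50 was divided by control ED50. 95% confidence limits come from three or four animals.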

Assay [23] in a line: Ratio of effective dose of morphine at 72 hr after antagonism treatment by icv administration (4.8 nmol) divided by its control ED50. The class given is functional. The method, boiled down:
as §9

The subject of assay [24] is Mus musculus. The experiment in a line: Equivalent antagonist potencies of compound was measured after 24 hr of icv administration. The class given is functional.
The subject of assay [25] is Mus musculus. Kind of assay: Equivalent antagonist potencies of compound was measured after 24 hr of sc administration. The class given is functional.
Assay [26] is described as follows: Ratio of effective dose of morphine at 30 min after antagonism treatment by sc administration divided by its control. The class given is functional. The method, boiled down:
as §10

The nature of assay [27]: Ratio of effective dose of morphine at 2 hr after antagonist treatment by icv administration (4.8 nmol) divided by its control. The class given is functional. An outline of the steps:
as §9

Assay [28] deals with Mus musculus. The description is as §5. The class given is functional. An outline of the steps:
as §2

The subject of assay [29] is Mus musculus. The description is as §6. The class given is functional. The method, boiled down:
as §3

The test system of assay [30] is Mus musculus. Described as §7. The class given is functional. An outline of the steps:
as §2

Assay [31] relates to Mus musculus. Described as §8. The class given is functional. An outline of the steps:
as §3

Mu-type opioid receptor (Cavia porcellus, UniProt P97266), sequence (P97266 whole entry): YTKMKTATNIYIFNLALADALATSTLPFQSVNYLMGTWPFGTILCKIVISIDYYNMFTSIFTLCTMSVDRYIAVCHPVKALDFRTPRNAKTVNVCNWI
Mu-type opioid receptor (Mus musculus, UniProt P42866), sequence (P42866 whole entry): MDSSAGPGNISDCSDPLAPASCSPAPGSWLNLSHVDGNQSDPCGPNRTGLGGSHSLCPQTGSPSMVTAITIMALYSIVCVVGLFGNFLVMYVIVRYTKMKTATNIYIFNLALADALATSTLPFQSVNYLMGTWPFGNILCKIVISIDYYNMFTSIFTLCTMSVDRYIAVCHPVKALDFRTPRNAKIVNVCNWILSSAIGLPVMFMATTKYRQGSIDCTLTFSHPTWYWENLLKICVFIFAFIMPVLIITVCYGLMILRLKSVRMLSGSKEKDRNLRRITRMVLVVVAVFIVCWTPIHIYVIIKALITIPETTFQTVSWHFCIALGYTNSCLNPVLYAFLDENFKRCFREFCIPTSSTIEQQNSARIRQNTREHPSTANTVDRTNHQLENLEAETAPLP

As to `COC(=O)CC(SCC(NC(=O)CCC(N)C(=O)O)C(=O)NCC(=O)O)C(=O)N[C@@H]1CC[C@@]2(O)[C@H]3Cc4ccc(O)c5c4[C@@]2(CCN3CC2CC2)[C@H]1O5` (stereo not given in full), the Inhibition in the assay with Mus musculus [1] is 3 µM/kg; in the assay on Mus musculus [10] it was 0.036 µM/kg. The Ratio in assay [2] was found to be 83; in assay [3], 0.3; in assay [4], 6.3; in [5], 2.6; in assay [6], 1.2; in assay [7], 3.1. Further, the Ratio in assay [8] turned out to be 3.8. For the same compound, the 50% inhibitory concentration (IC50) (usually the concentration needed to halve the response being measured) on Mu-type opioid receptor [9] was 41 nM; against Mu-type opioid receptor [11], 280 nM.
Take `COC(=O)CC(SCC(N)C(=O)O)C(=O)N[C@@H]1CC[C@@]2(O)[C@H]3Cc4ccc(O)c5c4[C@@]2(CCN3CC2CC2)[C@H]1O5` (stereo not given in full): the Ratio in [3] was 1; in [12] it was 2.8; in [6], 1.7; in [14], 1250; in assay [15], 42.2; in assay [16] it was 1.3. For the same compound, the Ratio came to 1.4 in assay [18], 4.8 in assay [19] and 1.3 in assay [20]. Also, the results for the Inhibition in the assay on Mus musculus [13] and in the assay with Mus musculus [17] were 5 µM/kg and 0.004 µM/kg, respectively. In addition, the IC50 on Mu-type opioid receptor [9] stood at 22 nM; against Mu-type opioid receptor [11], 140 nM.
With `COC(=O)/C=C/C(=O)N[C@@H]1CC[C@@]2(O)[C@H]3Cc4ccc(O)c5c4[C@@]2(CCN3CC2CC2)[C@H]1O5`, the Ratio in assay [21] is on record as 6.6; in assay [3] it was 1.1; in assay [22], 3.9; in assay [23] it was 2.4; in [6], 19.5; in assay [14], 74. Besides, the Ratio amounted to 3.9 in assay [26] and 9.7 in assay [27]. Further, the Inhibition with Mus musculus [24] came out at 0.034 µM/kg; with Mus musculus [25], 2.5 µM/kg. The IC50 at Mu-type opioid receptor [9] was 4.8 nM; against Mu-type opioid receptor [11], 82 nM.
Turning to `NC(CSCC(=O)N[C@@H]1CC[C@@]2(O)[C@H]3Cc4ccc(O)c5c4[C@@]2(CCN3CC2CC2)[C@H]1O5)C(=O)O` (stereo not given in full), the Ratio is 0.57 in the assay on Mus musculus [28], 3 with Mus musculus [29], 3 in the assay with Mus musculus [30] and 1.3 in the assay on Mus musculus [31].
